Experimental data published in ChEMBL document CHEMBL1144404, “Aminoimidazolylmethyluracil analogues as potent inhibitors of thymidine phosphorylase and their bioreductive nitroimidazolyl prodrugs” (J Med Chem, 2005).

Legend:
[1] = target: T1, Thymidine phosphorylase (Homo sapiens) (UniProt P19971); test: Ratio of Kcat to Km against human thymidine phosphorylase
T1 sequence (whole entry): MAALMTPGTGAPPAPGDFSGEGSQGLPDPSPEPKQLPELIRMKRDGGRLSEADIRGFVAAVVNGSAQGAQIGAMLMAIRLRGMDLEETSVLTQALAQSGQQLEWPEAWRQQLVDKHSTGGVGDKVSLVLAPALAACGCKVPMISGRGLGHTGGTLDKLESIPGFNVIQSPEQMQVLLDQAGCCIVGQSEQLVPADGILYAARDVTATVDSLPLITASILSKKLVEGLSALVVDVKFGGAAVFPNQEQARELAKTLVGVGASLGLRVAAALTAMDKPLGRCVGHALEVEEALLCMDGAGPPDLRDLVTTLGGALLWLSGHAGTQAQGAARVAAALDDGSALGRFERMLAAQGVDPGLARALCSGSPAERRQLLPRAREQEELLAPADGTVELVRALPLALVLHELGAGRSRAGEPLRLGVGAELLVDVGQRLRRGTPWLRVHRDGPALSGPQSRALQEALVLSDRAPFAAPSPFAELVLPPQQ
Procedure, shortened: (§1)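 Recombinant human TP expressed in V79 Chinese hamster cells, 0.065 absorbance unit per assay. Continuous spectrophotometric assay at 355 nm, 25 °C, 0.1 M phosphate buffer pH 7.4, 0.2 mL total volume, with 5-nitro-2'-deoxyuridine as substrate; kinetic constants from initial rates.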

[2] = target: Thymidine phosphorylase (Escherichia coli K-12) (UniProt P07650); test: Catalytic constant against Escherichia coli thymidine phosphorylase
Procedure, shortened: (§2)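 Continuous UV assay at 355 nm and 25 °C in 0.2 mL of 0.1 M potassium phosphate pH 7.4, using recombinant E. coli TP (ca. 0.00883 units per assay) added to start the reaction. Substrate is thymidine or 5-nitro-2'-deoxyuridine; phosphorolysis to 5-nitrouracil followed (εM 13300 M-1 cm-1 for substrate).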

[3] = target: T1, Thymidine phosphorylase (Homo sapiens); test: Catalytic constant against human thymidine phosphorylase; procedure, shortened: as §1
[4] = target: Thymidine phosphorylase (Escherichia coli K-12) (UniProt P07650); test: Ratio of Kcat to Km for Escherichia coli thymidine phosphorylase; procedure, shortened: as §2

Chain of Thymidine phosphorylase (Escherichia coli K-12) (P07650 whole entry, looked up): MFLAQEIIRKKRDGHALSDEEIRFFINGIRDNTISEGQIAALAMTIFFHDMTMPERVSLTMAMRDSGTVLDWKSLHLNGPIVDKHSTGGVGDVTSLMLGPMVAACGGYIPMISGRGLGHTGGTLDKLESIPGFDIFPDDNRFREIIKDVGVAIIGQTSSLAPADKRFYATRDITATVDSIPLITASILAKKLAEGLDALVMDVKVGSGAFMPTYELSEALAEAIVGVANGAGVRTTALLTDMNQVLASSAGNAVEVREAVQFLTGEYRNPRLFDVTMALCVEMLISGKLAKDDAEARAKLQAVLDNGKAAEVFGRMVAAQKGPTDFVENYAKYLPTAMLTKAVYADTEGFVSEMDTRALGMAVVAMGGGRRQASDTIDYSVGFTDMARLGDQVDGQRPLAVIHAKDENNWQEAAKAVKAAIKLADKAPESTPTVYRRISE

Row | Compound | Ratio [1] [M⁻¹ s⁻¹] | k cat [2] [s⁻¹] | k cat [3] [s⁻¹] | Ratio [4] [M⁻¹ s⁻¹]
1 | O=c1[nH]c(=O)n([C@H]2C[C@H](O)[C@@H](CO)O2)cc1[N+](=O)[O-] | 18000 | 20 | 2.88 | 87000
2 | Cc1cn([C@H]2C[C@H](O)[C@@H](CO)O2)c(=O)[nH]c1=O |  | 1770 |  | 7.4e+06
